According to ChEMBL document CHEMBL3244306, “Folate analogues altered in the C9-N10 bridge region: N10-Toxylisohomofolic acid and N10-Toxylisohomoaminopterin” (1978):
In brackets after ≈: the same amount, converted by molar mass. Activity calls are given as the source filed them. The calls are words filed in the database; no cut-off is given here.

Tests used:
Lacticaseibacillus casei [1] = experiment: Antibacterial activity against Lactobacillus casei ATCC 7469 assessed as growth inhibition; type: functional
Enterococcus faecium [2] = experiment: Antibacterial activity against Streptococcus faecium ATCC 8043 assessed as growth inhibition; type: functional
Lacticaseibacillus casei [3] = experiment: Antibacterial activity against methotrexate-resistant Lactobacillus casei assessed as growth inhibition up to 4 ug/ml; type: functional, organism-based
Enterococcus faecium [4] = experiment: Antibacterial activity against methotrexate-resistant Streptococcus faecium assessed as growth inhibition up to 4 ug/ml; type: functional, organism-based
Pediococcus = experiment: Antimicrobial activity against Pediococcus cerevisiae ATCC 8081 assessed as growth inhibition; type: functional
[5] = molecular target: Dihydrofolate reductase (Lactobacillus casei) (UniProt P00381); experiment: Inhibition of Lactobacillus casei DHFR at 1 X 10^-4 M relative to control; details: Lacticaseibacillus casei
Chain of Dihydrofolate reductase (Lactobacillus casei) (P00381 whole entry): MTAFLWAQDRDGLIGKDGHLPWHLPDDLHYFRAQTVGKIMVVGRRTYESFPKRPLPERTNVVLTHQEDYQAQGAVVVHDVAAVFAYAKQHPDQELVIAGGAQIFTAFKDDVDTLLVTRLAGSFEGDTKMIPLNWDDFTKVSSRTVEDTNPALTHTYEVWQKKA

[6] = molecular target: T1, Thymidylate synthase (Lactobacillus casei) (UniProt P00469); experiment: Inhibition of Lactobacillus casei thymidylate synthase assessed as conversion of dUMP32 to dTP32PP at 6 X 10^-5 M after 30 mins relative to control; details: Lacticaseibacillus casei
T1 sequence (whole entry): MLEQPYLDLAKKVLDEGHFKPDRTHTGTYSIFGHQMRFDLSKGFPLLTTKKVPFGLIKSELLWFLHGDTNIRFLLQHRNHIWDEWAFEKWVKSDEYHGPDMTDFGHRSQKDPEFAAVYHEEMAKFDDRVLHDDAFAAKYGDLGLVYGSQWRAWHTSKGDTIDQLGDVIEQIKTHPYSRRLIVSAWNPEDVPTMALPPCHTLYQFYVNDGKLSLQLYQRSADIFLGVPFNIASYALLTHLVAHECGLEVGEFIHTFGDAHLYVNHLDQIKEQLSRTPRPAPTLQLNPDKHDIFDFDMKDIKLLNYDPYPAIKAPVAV

Lacticaseibacillus casei [7] = experiment: Inhibition of 5-[14C]methyltetrahydrofolate uptake in Lactobacillus casei at 4 X 10^-7 M relative to control; type: functional
Procedure, shortened: (§1)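 Cells (1.0 × 10⁹, 1.0 mg dry weight) in 0.1 M potassium phosphate pH 6.5 with 1% glucose and […] (40000 cpm) 5-[¹⁴C]methyltetrahydrofolate, 1.0 mL total. Incubated 1 min at 37 °C, then stopped by membrane filtration with three ice-cold saline washes. Dried filters were scintillation counted. Uptake is compared with a control.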

[8] = molecular target: Dihydrofolate reductase (Lactobacillus casei) (UniProt P00381); experiment: Inhibition of Lactobacillus casei DHFR at 6.2 X 10^-5 M relative to control; details: Lacticaseibacillus casei
[9] = molecular target: T1, Thymidylate synthase (Lactobacillus casei); experiment: Inhibition of Lactobacillus casei thymidylate synthase assessed as conversion of dUMP32 to dTP32PP at 1 X 10^-4 M after 30 mins relative to control; details: Lacticaseibacillus casei
Lacticaseibacillus casei [10] = experiment: Inhibition of 5-[14C]methyltetrahydrofolate uptake in Lactobacillus casei at 1 X 10^-4 M relative to control; type: functional; procedure, shortened: as §1
Lacticaseibacillus casei [11] = experiment: Inhibition of 5-[14C]methyltetrahydrofolate uptake in Lactobacillus casei at 1.5 X 10^-5 M relative to control; type: functional; procedure, shortened: as §1
Lacticaseibacillus casei [12] = experiment: Inhibition of 5-[14C]methyltetrahydrofolate uptake in Lactobacillus casei at 1.6 X 10^-6 M relative to control; type: functional; procedure, shortened: as §1

SMILES	growth inhibition (GI) (Lacticaseibacillus casei [3])	growth inhibition (GI) (Enterococcus faecium [4])	growth inhibition (GI) (Pediococcus)	inhibition [5]	inhibition [6]	inhibition at 0.4 µM (Lacticaseibacillus casei [7])	inhibition [9]	other results
Cc1ccc(S(=O)(=O)N(Cc2ccc(C(=O)N[C@@H](CCC(=O)O)C(=O)O)cc2)Cc2cnc3nc(N)nc(O)c3n2)cc1	inactive	inactive	inactive	32%	12%	50%	–	growth inhibition (GI) (Lacticaseibacillus casei [1]): inactive; growth inhibition (GI) (Enterococcus faecium [2]): inactive
Cc1ccc(S(=O)(=O)N(Cc2ccc(C(=O)N[C@@H](CCC(=O)O)C(=O)O)cc2)Cc2cnc3nc(N)nc(N)c3n2)cc1	inactive	inactive	inactive	–	–	50%	20%	GI50 (Lacticaseibacillus casei [1]): 0.2 µg/mL (≈ 0.329 µM); GI50 (Enterococcus faecium [2]): 3.8 µg/mL (≈ 6.24 µM); inhibition [8]: 50%
COC(=O)c1ccc(CN(CC2=Nc3c(N)nc(N)nc3NC2)S(=O)(=O)c2ccc(C)cc2)cc1	–	–	–	0%	–	–	0%	inhibition at 100 µM (Lacticaseibacillus casei [10]): 32%
COC(=O)c1ccc(CN(Cc2cnc3nc(N)nc(O)c3n2)S(=O)(=O)c2ccc(C)cc2)cc1	–	–	–	23%	16%	–	–	inhibition at 15 µM (Lacticaseibacillus casei [11]): 50%
Cc1ccc(S(=O)(=O)N(Cc2ccc(C(=O)O)cc2)Cc2cnc3nc(N)nc(O)c3n2)cc1	–	–	–	25%	15%	–	–	–
Cc1ccc(S(=O)(=O)N(Cc2ccc(C(=O)O)cc2)Cc2cnc3nc(N)nc(N)c3n2)cc1	–	–	–	17%	–	–	0%	inhibition at 1.6 µM (Lacticaseibacillus casei [12]): 50%
